Among the data in ChEMBL document CHEMBL1129413, “Synthesis and selective monoamine oxidase B-inhibiting properties of 1-methyl-1,2,3,6-tetrahydropyrid-4-yl carbamate derivatives: potential prodrugs of (R)- and (S)-nordeprenyl” (J Med Chem, 1996) are Activity, Residual activity and Ratio values, retold here.

“And” between values parts separate entries of the source, which are not always exact repeats. Equal entries are not always repeated.

Data set [1] concerns the target T1, Monoamine oxidase (Mus musculus, UniProt Q8BW75+Q64133).
T1 sequence (Q8BW75 whole entry): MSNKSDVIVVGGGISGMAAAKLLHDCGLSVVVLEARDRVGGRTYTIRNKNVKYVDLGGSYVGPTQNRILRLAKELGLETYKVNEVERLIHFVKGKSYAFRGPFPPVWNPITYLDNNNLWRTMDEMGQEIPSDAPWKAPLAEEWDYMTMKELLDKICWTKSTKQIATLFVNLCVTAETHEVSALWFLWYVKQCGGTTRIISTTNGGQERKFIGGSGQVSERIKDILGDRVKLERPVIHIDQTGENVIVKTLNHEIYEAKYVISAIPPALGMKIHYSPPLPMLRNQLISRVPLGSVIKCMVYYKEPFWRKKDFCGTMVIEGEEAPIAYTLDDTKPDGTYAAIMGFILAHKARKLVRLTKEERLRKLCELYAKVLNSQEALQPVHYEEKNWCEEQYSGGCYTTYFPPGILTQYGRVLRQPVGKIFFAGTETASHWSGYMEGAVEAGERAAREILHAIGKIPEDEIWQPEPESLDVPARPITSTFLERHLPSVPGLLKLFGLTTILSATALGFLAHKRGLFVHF
T1 sequence (Q64133 whole entry): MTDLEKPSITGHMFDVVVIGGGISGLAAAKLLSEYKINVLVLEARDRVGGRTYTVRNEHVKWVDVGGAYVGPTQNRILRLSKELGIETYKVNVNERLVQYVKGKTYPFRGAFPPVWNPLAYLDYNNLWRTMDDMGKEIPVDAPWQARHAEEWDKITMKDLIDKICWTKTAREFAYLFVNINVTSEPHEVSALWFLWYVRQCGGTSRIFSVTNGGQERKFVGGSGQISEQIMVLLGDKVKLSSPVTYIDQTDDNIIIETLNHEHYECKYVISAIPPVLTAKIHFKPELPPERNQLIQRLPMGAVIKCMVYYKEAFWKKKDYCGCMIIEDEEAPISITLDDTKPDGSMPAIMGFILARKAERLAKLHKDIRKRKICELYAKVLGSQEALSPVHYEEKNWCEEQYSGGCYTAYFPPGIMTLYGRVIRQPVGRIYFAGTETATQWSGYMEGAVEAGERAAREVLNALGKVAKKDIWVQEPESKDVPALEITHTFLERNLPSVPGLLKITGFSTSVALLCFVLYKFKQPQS
Put plainly: The ability of the compound(25 umol/kg/day) to inactivate monoamine oxidase (MAO) was tested on brain mitochondrial membranes of mice, for 3 days. The data set is classed as functional. The conditions noted are these: 72 h. In a few lines:
(§1)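 Male ICR mice (25-35 g), 25 µmol/kg/day ip in sterile saline for 3 days, n = 3; killed day 4, 24 h after last dose. Whole-brain mitochondria isolated by differential centrifugation, lysed in ice-cold water, membranes in 10 mM phosphate pH 7.4. Membranes preincubated 30 min at 37 °C with buffer (total), 3 × 10^-8 M clorgyline (MAO-B), 3 × 10^-7 M deprenyl (MAO-A), or both (residual).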

The target in data set [2] is T2, Amine oxidase [flavin-containing] A (Mus musculus, UniProt Q64133).
T2 sequence (Q64133 whole entry): T1 sequence (Q64133 whole entry)
Put plainly: The ability of the compound(25 umol/kg/day) to inactivate monoamine oxidase A(MAO-A) was tested on brain mitochondrial membranes of mice, for 3 day. The data set is classed as functional. The settings on record: 72 h. The essentials:
as §1

The nature of data set [3]: Residual activity was obtained. The data set is classed as functional. In a few lines: as §1
Data set [4] deals with T3, Amine oxidase [flavin-containing] B (Mus musculus, UniProt Q8BW75).
T3 sequence (Q8BW75 whole entry): T1 sequence (Q8BW75 whole entry)
The data set is described as follows: The ability of the compound(25 umol/kg/day) to inactivate monoamine oxidase B (MAO-B) was tested on brain mitochondrial membranes of mice, for 3 day. The data set is classed as functional. The settings on record: 72 h. In a few lines:
as §1

A short description of data set [5]: Ratio of activities of MAO-B / MAO-A. The data set is classed as functional.
The target in data set [6] is T2, Amine oxidase [flavin-containing] A. The data set is described as follows: The ability (124 umol/kg/day) to inactivate monoamine oxidase A(MAO-A) was tested on brain mitochondrial membranes of mice, for 3 day. The settings on record: 72 h.
For data set [7], the target named is T3, Amine oxidase [flavin-containing] B. The data set is described as follows: The ability (124 umol/kg/day) to inactivate monoamine oxidaseB (MAO-B) was tested on brain mitochondrial membranes of mice for 3 day. The settings on record: 72 h.
Data set [8] is described as follows: Residual activity was obtained. The data set is classed as functional.
Data set [9] addresses T1, Monoamine oxidase. Put plainly: The ability (25 umol/kg/day) to inactivate monoamine oxidase (MAO) was tested on brain mitochondrial membranes of mice, for 3 days. The data set is classed as functional. The conditions noted are these: 72 h.
The target of data set [10] is T3, Amine oxidase [flavin-containing] B. The data set is described as follows: The ability (25 umol/kg/day) to inactivate monoamine oxidase B (MAO-B) was tested on brain mitochondrial membranes of mice, for 3 day. The data set is classed as functional. The conditions noted are these: 72 h.
In data set [11] the target is T2, Amine oxidase [flavin-containing] A. The data set is described as follows: The ability (25 umol/kg/day) to inactivate monoamine oxidase A(MAO-A) was tested on brain mitochondrial membranes of mice, for 3 day. The data set is classed as functional. The settings on record: 72 h.

Take `C#CCN[C@H](C)Cc1ccccc1` [RNORDEPRENYL]: the Activity amounted to 1.31 nM on Monoamine oxidase [1], 1.07 nM in [2] and 0.68 nM in data set [4]. This molecule returned a Residual activity in data set [3] of 0.46 nM. In [5], the Ratio was 0.71.
Turning to `C#CCN(C(=O)OC1=CCN(C)CC1)[C@H](C)Cc1ccccc1`, the Activity in [6] was found to be 1.1 nmol/min/mg; in data set [7], 0.78 nmol/min/mg; in data set [8] it was 0.45 nmol/min/mg; on Monoamine oxidase [9], 1.36 nmol/min/mg. For the same molecule, the Ratio in data set [5] came to 0.63.
As for `C#CCN(C)[C@H](C)Cc1ccccc1` [SELEGILINE], the Activity is 0.84 nM and 1.36 nM at Monoamine oxidase [1]; 0.64 nM and 1.06 nM in [2]; 0.46 nM and 0.7 nM in data set [4]. Besides, the Residual activity in data set [3] was 0.24 nM and 0.44 nM. Besides, the Ratio in data set [5] was 0.72 and 0.66.
On to `C#CCN(C(=O)OC1=CCN(C)CC1)[C@@H](C)Cc1ccccc1`, for which the Activity in [10] turned out to be 3.35 nmol/min/mg; in data set [8], 0.2 nmol/min/mg; in data set [11], 0.76 nmol/min/mg; on Monoamine oxidase [9], 3.75 nmol/min/mg. The Ratio in data set [5] was determined as 4.4.
